ChEMBL document CHEMBL2434966, “Novel N-4-piperazinyl-ciprofloxacin-chalcone hybrids: synthesis, physicochemical properties, anticancer and topoisomerase I and II inhibitory activity” (Eur J Med Chem, 2013)

Assays:
SF-539 = experiment: Growth inhibition of human SF539 cells after 48 hrs by sulforhodamine B assay; type: functional; settings: SF-539, 48 h; for CC50: read-out: LC50 (the source's name)
Method in brief: (§1)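 NCI five-dose screen on the full 60-cell-line panel. Cells were given 10-fold dilutions from 10^-4 to 10^-8 M with continuous 48 h exposure, and growth was read by SRB staining. Percent growth was taken from time-zero, control and treated absorbances. GI50, TGI and LC50 were then derived, the GI50 being the concentration that gives a 50% lower net protein increase than control.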

RXF 393 = experiment: Growth inhibition of human RXF393 cells assessed as cell growth at 10^-5 M after 48 hrs by sulforhodamine B assay; type: functional; settings: RXF 393, 48 h, read-out: Activity
Method in brief: (§2)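 NCI 60-cell-line primary one-dose screen. Cells were exposed to a single 10^-5 M concentration for 48 h. The end point was sulforhodamine B protein staining, read spectrophotometrically. Results are reported as percent growth of treated cells relative to untreated control cells.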

NCI-H522 = experiment: Growth inhibition of human NCI-H522 cells assessed as cell growth at 10^-5 M after 48 hrs by sulforhodamine B assay; type: functional; settings: NCI-H522, 48 h, read-out: Activity; method in brief: as §2
M14 = experiment: Growth inhibition of human M14 cells after 48 hrs by sulforhodamine B assay; type: functional; settings: M14, 48 h
Method in brief: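 NCI 60-panel five-dose test at 10-fold dilutions, 10^-4 to 10^-8 M, with 48 h continuous exposure and SRB protein read-out. Percent growth derived from time-zero, untreated-control and treated absorbances. GI50 is the concentration where [(Ti-Tz)/(C-Tz)]×100 = 50. TGI is taken at Ti = Tz. LC50 is taken at [(Ti-Tz)/Tz]×100 = -50.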

SK-MEL-28 = experiment: Growth inhibition of human SK-MEL-28 cells after 48 hrs by sulforhodamine B assay; type: functional; settings: SK-MEL-28, 48 h; for CC50: read-out: LC50 (the source's name); method in brief: as §1
SK-MEL-2 = experiment: Growth inhibition of human SK-MEL-2 cells after 48 hrs by sulforhodamine B assay; type: functional; settings: SK-MEL-2, 48 h; for CC50: read-out: LC50 (the source's name); method in brief: as §1
SR = experiment: Growth inhibition of human SR cells after 48 hrs by sulforhodamine B assay; type: functional
Method in brief: (§3)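 NCI 60-cell panel, five concentrations (10-fold dilutions, 0.01–100 µM), 48 h continuous exposure; SRB protein stain read spectrophotometrically. Percent growth from time-zero, untreated-control and treated absorbances. GI50 is the concentration giving 50% lower net protein increase than control. Values beyond the tested range are reported as more or less than the highest or lowest concentration.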

OVCAR-4 = experiment: Growth inhibition of human OVCAR4 cells after 48 hrs by sulforhodamine B assay; type: functional; settings: OVCAR-4, 48 h; for CC50: read-out: LC50 (the source's name); method in brief: as §1
MCF7 = experiment: Growth inhibition of human MCF7 cells assessed as cell growth at 10^-5 M after 48 hrs by sulforhodamine B assay; type: functional; settings: MCF7, 48 h, read-out: Activity
Method in brief: (§4)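 NCI 60-cell-line primary screen. Single concentration of 10^-5 M, 48 h incubation. End point by sulforhodamine B protein staining read spectrophotometrically. Reported as percent growth of treated cells relative to untreated control cells.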

MDA-MB-435 = experiment: Growth inhibition of human MDA-MB-435 cells assessed as cell growth at 10^-5 M after 48 hrs by sulforhodamine B assay; type: functional; settings: MDA-MB-435, 48 h, read-out: Activity; method in brief: as §2
SN12C = experiment: Growth inhibition of human SN12C cells after 48 hrs by sulforhodamine B assay; type: functional; method in brief: as §1
DU-145 = experiment: Growth inhibition of human DU145 cells assessed as cell growth at 10^-5 M after 48 hrs by sulforhodamine B assay; type: functional; settings: DU-145, 48 h, read-out: Activity; method in brief: as §4
PC-3 = experiment: Growth inhibition of human PC3 cells assessed as cell growth at 10^-5 M after 48 hrs by sulforhodamine B assay; type: functional; settings: PC-3, 48 h, read-out: Activity; method in brief: as §2
786-0 = experiment: Growth inhibition of human 786-0 cells assessed as cell growth at 10^-5 M after 48 hrs by sulforhodamine B assay; type: functional; settings: 786-0, 48 h, read-out: Activity; method in brief: as §4
UO-31 = experiment: Growth inhibition of human UO31 cells after 48 hrs by sulforhodamine B assay; type: functional; settings: UO-31, 48 h; method in brief: as §3
HT-29 = experiment: Growth inhibition of human HT-29 cells assessed as cell growth at 10^-5 M after 48 hrs by sulforhodamine B assay; type: functional; settings: HT-29, 48 h, read-out: Activity; method in brief: as §4
[1] = target: T1, DNA topoisomerase 1 (Homo sapiens) (UniProt P11387); experiment: Inhibition of human recombinant topoisomerase 1-mediated relaxation of supercoiled pBR322 DNA at 20 uM after 30 mins by agarose gel electrophoresis relative to control
T1 sequence (whole entry): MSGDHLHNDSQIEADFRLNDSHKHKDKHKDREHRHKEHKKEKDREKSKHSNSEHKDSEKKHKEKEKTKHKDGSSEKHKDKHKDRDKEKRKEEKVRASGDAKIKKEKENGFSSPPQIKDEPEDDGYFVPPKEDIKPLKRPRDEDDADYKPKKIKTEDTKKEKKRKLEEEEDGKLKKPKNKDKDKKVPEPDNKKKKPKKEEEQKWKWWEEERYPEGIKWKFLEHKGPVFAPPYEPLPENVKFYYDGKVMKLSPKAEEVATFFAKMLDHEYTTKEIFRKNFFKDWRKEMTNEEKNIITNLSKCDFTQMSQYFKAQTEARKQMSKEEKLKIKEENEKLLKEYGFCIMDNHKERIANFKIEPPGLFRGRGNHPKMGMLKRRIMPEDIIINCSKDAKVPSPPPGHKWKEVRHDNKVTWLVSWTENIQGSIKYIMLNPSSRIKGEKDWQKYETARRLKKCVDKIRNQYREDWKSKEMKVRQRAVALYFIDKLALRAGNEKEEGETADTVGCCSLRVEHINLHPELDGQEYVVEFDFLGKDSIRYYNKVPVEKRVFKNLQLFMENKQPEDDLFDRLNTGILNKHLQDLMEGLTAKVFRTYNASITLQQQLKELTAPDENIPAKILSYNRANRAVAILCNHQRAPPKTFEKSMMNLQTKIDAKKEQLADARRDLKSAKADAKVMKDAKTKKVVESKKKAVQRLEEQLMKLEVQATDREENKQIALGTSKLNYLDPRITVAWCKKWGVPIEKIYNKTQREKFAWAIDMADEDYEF
Method in brief: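 Recombinant human topo I (0.4 units) with 100 ng supercoiled pBR322, 37 °C for 30 min in Tris-HCl pH 7.9, 150 mM NaCl, 0.1% BSA, 1 mM spermidine, 5% glycerol. Compounds came from 20 mM DMSO stocks, with matched DMSO in the enzyme-only control. Stopped with sarcosyl; 1% agarose/TAE gel, ethidium stain, UV densitometry. Camptothecin was the positive control.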

O=C(CN1CCN(c2cc3c(cc2F)c(=O)c(C(=O)O)cn3C2CC2)CC1)Nc1ccc(C(=O)/C=C/c2ccccc2)cc1
GI50 (SF-539): 3.6 µM
TGI (SF-539): > 100 µM
CC50 (SF-539): > 100 µM
growth at 10 µM (RXF 393): 41.7%
growth at 10 µM (NCI-H522): 10.6%
GI50 (M14): 5.22 µM
LC50 (concentration giving 50% net cell kill) (M14): > 100 µM
TGI (M14): > 100 µM
GI50 (SK-MEL-28): 18.8 µM
TGI (SK-MEL-28): > 100 µM
CC50 (SK-MEL-28): > 100 µM
GI50 (SK-MEL-2): 2.94 µM
TGI (SK-MEL-2): 11.3 µM
CC50 (SK-MEL-2): > 100 µM
GI50 (SR): 1.54 µM
LC50 (concentration killing 50% of cells) (SR): > 100 µM
TGI (SR): 6.1 µM
GI50 (OVCAR-4): 9.47 µM
TGI (OVCAR-4): > 100 µM
CC50 (OVCAR-4): > 100 µM
growth at 10 µM (MCF7): 12.5%
growth at 10 µM (MDA-MB-435): 19.2%
GI50 (SN12C): 3.02 µM
LC50 (lethal concentration, 50% net cell kill) (SN12C): > 100 µM
TGI (SN12C): > 100 µM
growth at 10 µM (DU-145): 43.1%
growth at 10 µM (PC-3): 55.2%
growth at 10 µM (786-0): 23.2%
GI50 (UO-31): 2.78 µM
LC50 (concentration killing 50% of cells) (UO-31): > 100 µM
TGI (UO-31): 45.4 µM
growth at 10 µM (HT-29): 11.4%
inhibition [1]: 6.4%

COc1cc(/C=C/C(=O)c2ccc(NC(=O)CN3CCN(c4cc5c(cc4F)c(=O)c(C(=O)O)cn5C4CC4)CC3)cc2)cc(OC)c1OC
GI50 (SF-539): 0.49 µM
TGI (SF-539): 2.62 µM
CC50 (SF-539): > 100 µM
growth at 10 µM (RXF 393): -87.6%
growth at 10 µM (NCI-H522): -71.5%
GI50 (M14): 0.77 µM
LC50 (concentration giving 50% net cell kill) (M14): > 100 µM
TGI (M14): 7.16 µM
GI50 (SK-MEL-28): 1.1 µM
TGI (SK-MEL-28): 17 µM
CC50 (SK-MEL-28): 98.2 µM
GI50 (SK-MEL-2): 1.98 µM
TGI (SK-MEL-2): 5.38 µM
CC50 (SK-MEL-2): 43.7 µM
GI50 (SR): 0.21 µM
LC50 (concentration killing 50% of cells) (SR): > 100 µM
TGI (SR): > 100 µM
GI50 (OVCAR-4): 1.61 µM
TGI (OVCAR-4): 84.6 µM
CC50 (OVCAR-4): > 100 µM
growth at 10 µM (MCF7): 26.5%
growth at 10 µM (MDA-MB-435): -1.52%
GI50 (SN12C): 0.53 µM
LC50 (lethal concentration, 50% net cell kill) (SN12C): > 100 µM
TGI (SN12C): 12.2 µM
growth at 10 µM (DU-145): 2.17%
growth at 10 µM (PC-3): 21.5%
growth at 10 µM (786-0): -67.8%
GI50 (UO-31): 1.17 µM
LC50 (concentration killing 50% of cells) (UO-31): > 100 µM
TGI (UO-31): 6.8 µM
growth at 10 µM (HT-29): -3.37%
inhibition [1]: 11.5%
